Source: publication PMC3569657 (EMBO Molecular Medicine, 2012)
Values joined by “and” are separate entries in the source; they are usually repeats but may differ in a detail not shown here. Equal values may be shown once. Read-outs that look alike come from different tables or passages of the source. Peptide text beside a SMILES is read from it. * marks the point of attachment. Cbz = O=C(OCc1ccccc1)*; CH2F = FC*

Experiments:
[1] = system: A549 cells; test: Cell death by LDH release; type: cell-based, human; details: for effect of pre-treatment on FTY720-mediated cell death / growth suppression: A549 cells, FTY720 20 µM, OA 10 nM
Method in brief: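 A549 cells were exposed to 20 µM test compound or vehicle for 24 h, and cell death was read as LDH released into the medium. Variants included pre-treatment with okadaic acid (10 nM), Z-VAD or necrostatin, and PP2A siRNA knockdown against scrambled siRNA (knockdown checked by Western blot). Another variant used HA-tagged PP2A overexpression, confirmed by Western blot, compared with controls.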

[2] = system: H157 (K-Ras mutant) human lung cancer cells; test: Cell death by LDH release; type: cell-based; details: FTY720 20 µM; for effect on FTY720-mediated cell death: LDH release
Method in brief: (§1)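 Cell death was assessed in human lung cancer lines H157 (K-Ras mutant) and H827 (EGFR mutant) after exposure to test compound. Conditions compared with controls: RIPK1 inhibition by necrostatin, PP2A inhibition by okadaic acid, and siRNA knockdown of RIPK1 or PP2Ac.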

[3] = target: WT-I2PP2A/SET-GFP (Homo sapiens, UniProt Q01105); test: anti-GFP pull-down from A549 cells, protein-bound endogenous lipids by LC/MS/MS; type: binding; details: for binding of WT-I2PP2A/SET to ceramide, fold: compared to the K209D-I2PP2A/SET (so in the source)
Sequence of WT-I2PP2A/SET-GFP (Q01105 1-277 isoform Q01105-2): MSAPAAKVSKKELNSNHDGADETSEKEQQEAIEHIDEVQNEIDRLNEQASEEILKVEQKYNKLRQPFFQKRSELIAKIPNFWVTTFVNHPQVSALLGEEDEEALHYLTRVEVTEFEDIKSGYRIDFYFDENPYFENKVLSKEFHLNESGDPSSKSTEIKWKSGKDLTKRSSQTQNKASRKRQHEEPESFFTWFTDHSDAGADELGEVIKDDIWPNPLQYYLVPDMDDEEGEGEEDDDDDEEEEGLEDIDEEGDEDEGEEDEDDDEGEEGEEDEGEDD

[4] = target: purified recombinant human I2PP2A/SET (Homo sapiens, UniProt Q01105); test: SPR binding of purified human I2PP2A/SET to lipid vesicles
Sequence of purified recombinant human I2PP2A/SET (Q01105 1-277 isoform Q01105-2): as above
Method in brief: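 SPR at 25°C. Sensor chip coated with vesicles of POPC:POPE:x (75:20:5, x = C18-ceramide or test compound) to about 6200 RU, against a POPC:POPE (80:20) control surface, and stabilised with 50 mM NaOH. Protein (I2PP2A/SET, or p47phox-PX control protein) in 20 mM HEPES pH 7.4, 0.16 M KCl was flowed at 5 µl/min. Triplicate sensorgrams per lipid were fitted individually for ka and kd, giving Kd = kd/ka.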

[5] = FTY720 and P-FTY720 in tumour and serum of A549-xenograft mice by LC/MS/MS; type: in vivo, SCID mice; details: mice treated with oral FTY720 3 mg/kg/day
[6] = FTY720 and P-FTY720 in serum and tumours of LLC-allograft mice by LC/MS/MS; type: in vivo, mouse; details: oral FTY720 10 mg/kg
Method in brief: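 Lewis lung adenocarcinoma allografts were grown in flanks of WT and SK-2−/− mice. Animals received oral test compound at 10 mg/kg. Parent compound and its phosphorylated form were quantified by LC/MS/MS in the tumours.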

[7] = target: I2PP2A/SET (Homo sapiens, UniProt Q01105); type: binding; details: unlabeled competitor 10 µM; purified I2PP2A/SET
Sequence of I2PP2A/SET (Q01105 1-277 isoform Q01105-2): as above
Method in brief: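 Recombinant human I2PP2A/SET (His-tag vector), 1–2 µg, incubated with biotin alone or biotin-labelled test compound (1, 5 or 10 µM). Competition runs added unlabelled ceramide or the parent or phosphorylated compound, 10 µM each. Bound protein was captured by streptavidin/avidin column pull-down, and eluates were run on SDS–PAGE and immunoblotted with anti-I2PP2A/SET.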

[8] = system: A549-xenograft-derived tumours; test: A549-xenograft-derived tumour growth in SCID mice; type: in vivo, Balb/c SCID mice
Method in brief: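 A549 cells, or A549 lines with control shRNA, I2PP2A/SET shRNA or shRNA plus WT-I2PP2A/SET re-expression, grown as flank xenografts in Balb/c SCID mice. Test compound was given by oral gavage at 3 mg/kg/day against vehicle-treated controls: 15 days (n = 12) for parental xenografts, 18 days for the shRNA lines. Tumour volume change was computed relative to untreated sh-control mice at Day 18. Tumours were also examined by electron microscopy for mitochondrial damage and cytoplasmic swelling.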

[9] = system: P-PP2A (Y307), c-Myc, hTERT mRNA; test: PP2A signalling markers in A549-xenograft tumours; type: in vivo, SCID mice; details: 3 mg/kg/day oral
[10] = system: c-Myc; test: c-Myc expression in A549 cells by Western blotting; type: cell-based, human; details: compared to controls
Method in brief: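 A549 cells were treated with test compound or its phosphorylated form alongside controls. c-Myc was detected by Western blotting with actin as loading control, and relative c-Myc levels were derived from band quantification.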

[11] = system: c-Myc-V5; test: Ectopically expressed c-Myc-V5 in MEFs by Western blotting; type: cell-based, mouse
Method in brief: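 V5-tagged c-Myc was ectopically expressed in WT, SK-1−/− and SK-2−/− mouse embryonic fibroblasts. Cells were exposed to test compound, and c-Myc was detected by Western blotting with actin as loading control. Relative c-Myc levels were derived from band quantification.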

[12] = system: WT MEFs; test: MTT growth assay; type: cell-based; details: Mus musculus
[13] = system: SK1−/− MEFs; test: MTT growth assay; type: cell-based; details: Mus musculus
[14] = system: SK2−/− MEFs; test: MTT growth assay; type: cell-based; details: Mus musculus
[15] = system: Lewis lung adenocarcinoma cell (LLC)-derived allografts; test: Lewis lung adenocarcinoma allograft growth in WT and SK-2−/− mice; type: in vivo, mouse; details: 10 mg/kg/day oral, vs controls
Method in brief: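 Lewis lung adenocarcinoma cells were implanted in flanks of WT (C57BL/6 background) and SK-2−/− mice. Animals were treated with oral test compound at 10 mg/kg or served as controls. Results are given as % change in tumour volume for each genotype against its controls at Day 13.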

[16] = system: PP2A; test: PP2A activity assay on A549 cell extracts; type: cell-based, human; details: 10 µM FTY720, compared to vehicle-treated controls
Method in brief: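 PP2A phosphatase activity was measured in extracts of A549, A549/shI2PP2A and A549/shI2PP2A re-expressing WT-I2PP2A/SET (about 60% reconstitution). Cells were grown with or without 10 µM test compound. In a related set, PP2A siRNA knockdown in A549 cells was compared with scrambled-siRNA controls.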

[17] = system: serum LDH; test: Total LDH released in serum of xenograft-bearing mice; type: in vivo, SCID mice; details: mice bearing A549/sh-control xenografts, 3 mg/kg/day oral
Method in brief: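 Balb/c SCID mice bearing A549/sh-control, sh-I2PP2A/SET or reconstituted WT-I2PP2A/SET xenografts were dosed by daily oral gavage at 3 mg/kg for 18 days, with untreated mice as controls. Total serum LDH was measured by an external analytical lab.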

[18] = system: H827 (EGFR mutant) human lung cancer cells; test: Cell death by LDH release; type: cell-based; details: FTY720 20 µM
Method in brief: as §1

[19] = system: RIPK1−/− MEFs; test: Cell death in RIPK1−/− versus RIPK1+/+ MEFs; type: cell-based, mouse; details: FTY720 15 µM, RIPK1−/− compared to RIPK1+/+ MEFs
[20] = system: MEFs obtained from caspase3/7−/− DKO, Bax/Bak−/− DKO or ATG5−/− KO mice; test: MTT growth assay in knockout MEFs; type: cell-based, mouse; details: various concentrations
[21] = system: A549 cells; test: Annexin V/7-AAD flow cytometry; type: cell-based, human; details: compared to controls
[22] = system: ATG5−/− MEFs; test: Caspase 3 activity assay, taxol-induced apoptosis; type: cell-based, mouse; details: 80 nM and 24 h, compared to WT MEFs
[23] = target: Y122C-I2PP2A/SET-GFP (Homo sapiens, UniProt Q01105, Y135C); test: anti-GFP pull-down from A549 cells, protein-bound endogenous lipids by LC/MS/MS; type: binding; details: compared to vector-transfected controls
Sequence of Y122C-I2PP2A/SET-GFP (Q01105 1-277 isoform Q01105-2 Y122C): as the sequence (Q01105 1-277 isoform Q01105-2) above, with Y122C counted along it

CC(NC(=O)C(NC(=O)OCc1ccccc1)C(C)C)C(=O)NC(CC(=O)O)C(=O)CF (stereo not drawn) [Z-VAD] (Cbz-Val-Ala-Asp-CH2F; configuration not given here)
effect of pre-treatment on FTY720-mediated cell death / growth suppression ([1]; LDH release): had no effect

CN1C(=O)C(Cc2c[nH]c3ccccc23)NC1=S (centres unmarked) [necrostatin]
effect of pre-treatment on FTY720-mediated cell death / growth suppression ([1]; LDH release): significantly prevented | effect on FTY720-mediated cell death [2]: prevented FTY720-mediated cell death

CCCCCCCCCCCCC/C=C/[C@@H](O)[C@@H](N)CO [sphingosine]
binding of endogenous sphingosine ([3]; LC/MS/MS after pull-down): bind

C=C1[C@@H](O)[C@@H]2O[C@]3(CC[C@H](/C=C/[C@@H](C)[C@@H]4CC(C)=C[C@@]5(O[C@H](C[C@@](C)(O)C(=O)O)CC[C@H]5O)O4)O3)CC[C@H]2O[C@@H]1[C@@H](O)C[C@H](C)[C@H]1O[C@@]2(CCCCO2)CC[C@H]1C [okadaic acid]
effect on FTY720-mediated cell death [2]: prevented FTY720-mediated cell death

CCCCCCCCCCCCC/C=C/[C@@H](O)[C@H](CO)NC(=O)CCCCCCCCCCCCCCCCCCC [C20]
binding of WT-I2PP2A/SET to ceramide, fold [3]: 1.9 fold

CCCCCCCCCCCCC/C=C/[C@@H](O)[C@H](CO)NC(=O)CCCCCCCCCCCCCCCCCCCCC [C22]
binding of WT-I2PP2A/SET to ceramide, fold [3]: 2.6 fold

CCCCCCCCc1ccc(CC[C@](N)(CO)COP(=O)(O)O)cc1 [P-FTY720]
Protein Kd ([4]; liposomes POPC:POPE:x (75:20:5), control POPC:POPE (80:20), 1 µM I2PP2A, 20 mM HEPES pH 7.4, 160 mM KCl): below the detection limit | accumulation in A549-xenograft-derived tumours [5]: 0.05 pmol/nmol Pi | accumulation in serum [5]: ~400 pmol/mL | accumulation in serum on loss of SK-2 ([6]; SK-2−/− mice): almost completely abrogated

CCCCCCCCc1ccc(CCC(N)(CO)CO)cc1 [FTY720, 2-amino-2-[2-(4-octylphenyl)ethyl]propane-1,3-diol]
Kd ([4]; Protein Kd, liposomes POPC:POPE:x (75:20:5), control POPC:POPE (80:20), 1 µM I2PP2A, 20 mM HEPES pH 7.4, 160 mM KCl): ~11 nM and 11 nM | competition with B-FTY720-I2PP2A/SET binding [7]: competed significantly | tumour suppression in A549/sh-I2PP2A/SET xenografts expressing WT-I2PP2A/SET ([8]; 3 mg/kg/day oral): restored tumour suppressor effects | tumour suppression in response to I2PP2A/SET knockdown (A549/sh-I2PP2A/SET xenografts) ([8]; 3 mg/kg/day oral): no additional effects | growth of A549-xenograft-derived tumours ([8]; 3 mg/kg/day oral for 15 days, n = 12, p < 0.05 vs controls): inhibited the growth | inhibition of growth of A549/control-derived xenografts ([8]; 3 mg/kg/day oral, 18 days, vs vehicle-treated controls): ~80% | tumours with damaged/swollen mitochondria (TEM) ([8]; oral FTY720, n = 20): ~40% | accumulation in A549-xenograft-derived tumours [5]: 0.2 pmol/nmol Pi | accumulation in serum [5]: ~100 pmol/mL | c-Myc and hTERT mRNA in tumours ([9]; IHC or Western blotting, Q-PCR): decreased | inactive P-PP2A (Y307) in tumours ([9]; IHC, without affecting total PP2A): decreased | c-Myc levels [10]: decreased c-Myc levels | reduced c-Myc expression ([11]; SK-1−/− MEFs): 70% | reduced c-Myc expression ([11]; SK-2−/− MEFs): 55% | reduced c-Myc expression ([11]; WT MEFs): 80% | IC50 [12]: ~10000 nM | IC50 [13]: ~10000 nM | IC50 [14]: ~10000 nM | inhibition of tumour growth ([15]; SK-2−/− mice): ~47% | inhibition of tumour growth ([15]; WT mice): ~60% | accumulation in tumours grown in WT and SK-2−/− mice [6]: comparable | PP2A activity [16]: enhanced PP2A activity | cell death ([1]; 20 µM, 24 h, LDH release): significantly induced cell death | increase of FTY720-mediated cell death on overexpression of PP2A-HA ([1]; compared to controls): ~40% | serum LDH [17]: increased serum LDH | PP2A-dependent necroptosis [2]: detected | PP2A-dependent necroptosis [18]: detected | cell death on genetic loss of RIPK1 [19]: almost completely abrogated cell death | effect of genetic loss of caspases3/7, Bax/Bak or ATG5 on FTY720-induced cell death [20]: no protective effect | Annexin V/7-AAD positive cell populations [21]: increased

CCCCCCCCCCCCC/C=C/[C@@H](O)[C@H](CO)NC(=O)CCCCCCCCCCCCCCCCCCCCCCC [C24]
binding of WT-I2PP2A/SET to ceramide, fold [3]: 2.1 fold

CC(=O)O[C@H]1C(=O)[C@@]2(C)[C@H]([C@H](OC(=O)c3ccccc3)[C@]3(O)C[C@H](OC(=O)[C@H](O)[C@@H](NC(=O)c4ccccc4)c4ccccc4)C(C)=C1C3(C)C)[C@]1(OC(C)=O)CO[C@@H]1C[C@@H]2O [taxol]
caspase 3 activity (apoptosis) [22]: increased caspase 3 activity

CCCCCCCCCCCCC/C=C/[C@@H](O)[C@H](CO)NC(=O)CCCCCCCCCCCCCCCCC [C18-ceramide]
Kd ([4]; read-out: Protein Kd, liposomes POPC:POPE:x (75:20:5), control POPC:POPE (80:20), 1 µM I2PP2A, 20 mM HEPES pH 7.4, 160 mM KCl): ~11 nM and 11 nM | competition with B-FTY720-I2PP2A/SET binding [7]: competed significantly

CCCCCCCCCCCCC/C=C/[C@@H](O)[C@H](CO)NC(=O)CCCCCCCCCCCCCCCCCCCCCCCCC [C26]
binding of WT-I2PP2A/SET to ceramide, fold [3]: 2.5 fold | increased binding of Y122C-I2PP2A/SET to ceramide, fold [23]: ~2.4 fold
